# Assay results from ChEMBL document CHEMBL1125500 (J Med Chem, 1992).
# Columns and labels:
# [1] = Inhibition of cytochrome P450 progesterone 16-alpha hydroxylase; type: ADME, Rattus norvegicus
# [2] = target: T1, Lanosterol 14-alpha demethylase (Rattus norvegicus, UniProt Q64654); assay: Inhibition of lanosterol 14 alpha-demethylase cytochrome P450 51A
# T1 sequence (Q64654 whole entry): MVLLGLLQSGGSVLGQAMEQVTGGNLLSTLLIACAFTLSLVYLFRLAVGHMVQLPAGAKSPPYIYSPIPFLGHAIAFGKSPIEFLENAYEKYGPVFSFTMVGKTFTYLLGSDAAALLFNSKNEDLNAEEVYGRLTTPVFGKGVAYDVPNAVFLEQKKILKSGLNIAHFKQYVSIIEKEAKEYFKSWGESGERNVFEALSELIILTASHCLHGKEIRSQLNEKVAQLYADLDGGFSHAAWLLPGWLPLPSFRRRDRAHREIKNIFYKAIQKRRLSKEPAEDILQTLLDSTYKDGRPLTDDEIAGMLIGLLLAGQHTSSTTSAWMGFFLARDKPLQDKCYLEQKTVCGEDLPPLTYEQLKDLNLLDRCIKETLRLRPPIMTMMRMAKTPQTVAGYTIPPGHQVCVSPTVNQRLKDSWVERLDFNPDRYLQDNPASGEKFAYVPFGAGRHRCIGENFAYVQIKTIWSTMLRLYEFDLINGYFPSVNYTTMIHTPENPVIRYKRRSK
# Outline: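 Liver microsomes from cholestyramine-treated male rats. Buffer was potassium phosphate pH 7.0 with DTT, EDTA, MgCl2, 0.005% Tween-20, 20% glycerol, 5 mM glucose 6-phosphate and G6P dehydrogenase. […] Reaction was started with NADPH, run 30 min at 37 °C and stopped with TCA. Tritiated water-soluble products were separated on Bond-Elut and counted by scintillation in duplicate.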
# Cytochrome P450 2A2 = Cytochrome P450 2A2 (Rattus norvegicus, UniProt P15149); assay: Inhibition of cytochrome P450 progesterone 15-alpha hydroxylase; type: ADME
# [3] = Inhibition of Steroid 17-alpha-hydroxylase/17,20 lyase cytochrome P450 17A1; parameters: species or system Sus scrofa
# [4] = target: Cholesterol side-chain cleavage enzyme, mitochondrial (Bos taurus) (UniProt P00189); assay: Inhibition of cholesterol side chain cleavage cytochrome P450
# [5] = Inhibition of lauric acid hydroxylase cytochrome P450 4A; parameters: species or system Rattus norvegicus
# Outline: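 Microsomal protein (0.05 mg/mL) with [14C]lauric acid (10 nmol, 6 mCi/mmol), potassium phosphate pH 7.4, MgCl2, EDTA, glucose 6-phosphate, glucose-6-phosphate dehydrogenase (2 units) and NADPH, in 1 mL. Ran 10 min at 37 °C and was stopped with CH2Cl2. Products were resolved by reverse-phase HPLC on a MeCN gradient with radioflow detection.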
# Sequence of Cholesterol side-chain cleavage enzyme, mitochondrial (Bos taurus) (P00189 whole entry, looked up): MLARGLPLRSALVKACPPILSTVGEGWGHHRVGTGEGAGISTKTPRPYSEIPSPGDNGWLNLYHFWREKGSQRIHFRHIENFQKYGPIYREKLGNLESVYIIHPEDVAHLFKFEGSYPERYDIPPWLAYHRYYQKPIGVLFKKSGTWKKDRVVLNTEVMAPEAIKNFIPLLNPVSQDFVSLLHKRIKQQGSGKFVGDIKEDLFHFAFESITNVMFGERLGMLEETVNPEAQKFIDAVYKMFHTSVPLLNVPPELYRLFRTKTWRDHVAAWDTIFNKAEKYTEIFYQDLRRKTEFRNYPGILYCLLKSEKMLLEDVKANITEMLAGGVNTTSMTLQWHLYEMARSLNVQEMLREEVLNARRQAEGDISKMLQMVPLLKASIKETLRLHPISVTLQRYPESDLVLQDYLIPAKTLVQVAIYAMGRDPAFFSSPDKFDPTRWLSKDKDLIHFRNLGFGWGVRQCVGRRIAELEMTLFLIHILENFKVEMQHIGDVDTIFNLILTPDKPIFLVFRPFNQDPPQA
# Sequence of Cytochrome P450 2A2 (P15149 whole entry): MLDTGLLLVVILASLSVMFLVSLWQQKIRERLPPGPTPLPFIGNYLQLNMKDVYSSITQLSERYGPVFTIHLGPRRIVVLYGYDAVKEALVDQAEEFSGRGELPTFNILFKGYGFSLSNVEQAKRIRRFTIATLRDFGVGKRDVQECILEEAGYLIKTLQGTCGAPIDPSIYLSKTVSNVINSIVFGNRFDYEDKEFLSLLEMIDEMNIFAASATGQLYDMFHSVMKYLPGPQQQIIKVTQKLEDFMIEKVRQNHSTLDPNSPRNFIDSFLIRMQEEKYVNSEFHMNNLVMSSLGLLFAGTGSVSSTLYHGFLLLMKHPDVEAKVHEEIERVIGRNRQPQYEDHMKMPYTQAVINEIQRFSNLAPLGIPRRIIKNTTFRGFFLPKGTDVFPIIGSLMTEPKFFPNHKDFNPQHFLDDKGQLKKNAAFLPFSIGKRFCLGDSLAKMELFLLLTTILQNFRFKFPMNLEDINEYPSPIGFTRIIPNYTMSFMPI
SMILES,IC50 [1],IC50 [2],IC50 (Cytochrome P450 2A2),IC50 [3],IC50 [4],IC50 [5]
CC(=O)N1CCN(c2ccc(OCC3COC(Cn4ccnc4)(c4ccc(Cl)cc4Cl)O3)cc2)CC1 (stereo in doubt; 2) [KETOCONAZOLE],83900 nM,47 nM,543 nM,50 nM,1240 nM,
CC(=O)N1CCN(c2ccc(OC[C@H]3CO[C@@](Cn4ccnc4)(c4ccc(Cl)cc4Cl)O3)cc2)CC1,37900 nM,1600 nM,1080 nM,589 nM,2950 nM,> 100000 nM
CC(=O)N1CCN(c2ccc(OC[C@@H]3CO[C@](Cn4ccnc4)(c4ccc(Cl)cc4Cl)O3)cc2)CC1,32300 nM,1370 nM,728 nM,,3920 nM,> 100000 nM
CC(=O)N1CCN(c2ccc(OCC3COC(Cn4ccnc4)(c4ccc(Cl)cc4Cl)O3)cc2)CC1 (stereo in doubt; 4) [KETOCONAZOLE],69300 nM,119 nM,369 nM,2380 nM,5400 nM,> 100000 nM
